TNAP act hiacc: increases human TNAP activity under high phosphate acceptor concentration. P05186. purified TNAP, CDP-star luminescence, 1 M DEA, 30 min; active compounds read high; 0 = EDTA background, 1 = DMSO-only activity. activation factor at 20 µM. 200,000 tested, under 10 active. AID 1136;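 active = activation factor at least 2 at 20 µM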
Target sequence (P05186 whole entry, looked up): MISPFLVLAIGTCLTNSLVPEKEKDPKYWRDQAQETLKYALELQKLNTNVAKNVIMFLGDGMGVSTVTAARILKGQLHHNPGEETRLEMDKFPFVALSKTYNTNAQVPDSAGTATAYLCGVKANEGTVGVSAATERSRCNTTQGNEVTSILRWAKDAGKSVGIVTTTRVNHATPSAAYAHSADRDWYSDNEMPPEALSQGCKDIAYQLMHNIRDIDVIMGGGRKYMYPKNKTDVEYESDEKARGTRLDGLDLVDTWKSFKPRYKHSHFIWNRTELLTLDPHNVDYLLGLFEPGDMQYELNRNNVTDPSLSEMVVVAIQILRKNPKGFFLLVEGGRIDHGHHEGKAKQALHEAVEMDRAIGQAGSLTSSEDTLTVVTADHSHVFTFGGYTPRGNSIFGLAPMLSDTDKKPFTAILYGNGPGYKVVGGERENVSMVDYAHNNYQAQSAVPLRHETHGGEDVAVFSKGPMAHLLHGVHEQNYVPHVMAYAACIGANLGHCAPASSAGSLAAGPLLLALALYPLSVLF
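Test system – human TNAP · Doses – 20 µM single point · Incubation – 30 min, room temperature · Signal – luminescent substrate turnover signal · Read-out basis – activation factor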
BB579 growth dn: chemicals that inhibit yeast BB579 growth in restrictive medium (lifespan-shortening candidates); S. cerevisiae BB579 growth, OD615, 48 h; inhibition, % at 10 µM; hit rate 0.51% among 140,000;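 active = inhibition above a set limit, 3 SD over the mean compound inhibition, cut at about 44% in these data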
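System: Saccharomyces cerevisiae DeaD strain BB579, replicative lifespan model yeast | Buffer or medium: Restrictive glucose-based CSMM-D medium | Times: 4 h preincubation and 48 h exposure at 30 °C | Detection: OD615 turbidity measurement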
RAM inhibit: inhibitors of the yeast RAM network; hit rate 1.8% among 190,000; S. cerevisiae dse1pr::URA3 reporter, 5-FOA growth OD615, 2 d; analog-sensitive cbk1-as2 kinase mutant strain; inhibition, % at 50 µM; AID 868;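 active = inhibition above a set limit, 3 SD over mean compound inhibition, cut at about 8.4% in these data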;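 note: inhibition rescues growth on 5-FOA so higher OD means more RAM inhibition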
TNAP inh noacc: blocks human TNAP activity with no phosphate acceptor present; purified TNAP, CDP-star luminescence, 30 min; inhibition, % at 20 µM; hit rate 0.26% among 200,000; AID 1012;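 active = tissue-nonspecific alkaline phosphatase inhibition above about 50% at 20 µM in the single-dose screen, limit read from the data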
Yeast lifespan up: yeast lifespan extension; S. cerevisiae growth with nicotinamide, OD615; deaD strain in restrictive glucose medium; inhibition of the nicotinamide effect, % at 10 µM; hit rate 0.68% among 130,000;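 active = inhibition above a set limit, placed 3 SD over the median of all compounds, cut at about 26% in these data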
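assay system = DeaD-strain S. cerevisiae | buffer or medium = restrictive glucose medium | reagent = 1.5 mM nicotinamide | compound = 10 µM single point, 0.25% DMSO | incubation = 48 h compound exposure at 30 °C, humidified | signal = OD615 measurement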
TNAP inh hi DEA: TNAP (human) inhibition, high acceptor; purified TNAP, CDP-star luminescence, 1 M DEA; hit rate 0.03% among 200,000; P05186; inhibition, % at 20 µM;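 active = over 50% inhibition of tissue-nonspecific alkaline phosphatase at 20 µM in the single-dose screen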
Large screens that a line does not name were inactive. Only some compounds are listed: those with a hit (about 2.8% of all), similar ones and a draw of the others.

COc1ccc([C@H]2[C@H](C(=O)C(C)(C)C)N3N=Cc4ccccc4C3[C@]23N=C(c2ccccc2)OC3=O)cc1 (stereo partly specified)	none
CCOC(=O)C1=C(c2ccccc2)ON(C)C1c1ccccc1 (stereo unspecified)	none
CCCN(CCO)Cc1ccc2ccccc2c1	none
O=C1c2ccccc2-c2onc3c(Oc4ccccc4)cc(O)c1c23	Yeast lifespan up 92
O=C(COC(=O)/C=C/c1cccc(Br)c1)NCCC1=CCCCC1	RAM inhibit 9.8
COc1ccc(OC)c(-c2cc(C(=O)N3CCN(c4ncccn4)CC3)c3ccccc3n2)c1	none
O=C(Nc1cccc(S(=O)(=O)NC2=NCCCCC2)c1)c1cc(-c2ccccc2Cl)nc2ccccc12	RAM inhibit 11.2
CCN(CC)S(=O)(=O)c1ccc(Cl)c(C(=O)Nc2ccc(Cl)cc2[N+](=O)[O-])c1	none
COc1ccc(C)cc1NC(=O)C1CCN(C(=O)Cc2ccccc2)CC1	none (no result: BB579 growth dn, Yeast lifespan up)
CCc1ccc(-n2c(SCC(=O)Nc3cccc(S(=O)(=O)NC4=NCCCCC4)c3)nc3ccccc3c2=O)cc1	none
CCCCOc1ccc(-c2cc(C(F)(F)F)c(C#N)c(SCC(=O)O)n2)cc1	RAM inhibit 8.4 (no result: BB579 growth dn, Yeast lifespan up)
COc1ccc(C=C(c2nc3ccccc3s2)c2nc3ccccc3s2)cc1O	RAM inhibit 9.2
Cc1ccc(Nc2nnc(SCC(=O)NC(Cc3c[nH]c4ccccc34)C(=O)O)s2)cc1 (stereo unspecified)	none (no result: BB579 growth dn, Yeast lifespan up)
Cc1cccc(/C=N\Nc2cn[nH]c(=O)c2Cl)c1	RAM inhibit 9.8
Cc1cccc(Sc2nc(-c3ccccc3)ccc2C#N)c1	RAM inhibit 11
CCCSC1=N/C(=C\c2ccc([N+](=O)[O-])o2)C(=O)S1	none (no result: BB579 growth dn, Yeast lifespan up)
O=C(CNc1ccc(C(F)(F)F)cc1[N+](=O)[O-])OCC(=O)c1ccccc1	RAM inhibit 11
CCC(=O)n1nc(NCc2ccccc2OC)nc1NCc1ccccc1OC	RAM inhibit 9.2
CCC(C)NC(=O)COc1ccccc1[N+](=O)[O-] (stereo unspecified)	none
COc1ccc2c(C)nc(Nc3nc(C)c(C)c(=O)[nH]3)nc2c1	BB579 growth dn 59.3
CC(C)OCCCNC(=O)c1c(N)n(/N=C/c2cccs2)c2nc3ccccc3nc12	RAM inhibit 11
C=CCNC(=S)NNC(=O)c1cc(O)ccc1O	TNAP inh noacc 67.8 (no result: BB579 growth dn, Yeast lifespan up)
CCc1nnc(NS(=O)(=O)c2ccc(NC(=O)/C=C/c3ccc(OC)cc3OC)cc2)s1	none
Cc1cc(-c2ccccc2)nc(SCC(=O)c2cccc([N+](=O)[O-])c2)n1	RAM inhibit 11
Fc1cccc2sc(Nc3nnc(-c4ccccc4)o3)nc12	Yeast lifespan up 60
O=C(COC(=O)C1(c2cccc(F)c2)CCCC1)NCc1ccc2c(c1)OCO2	none
CCNC(=S)NNc1nc(N2CCCCC2)nc(N2CCOCC2)n1	none (no result: BB579 growth dn, Yeast lifespan up)
CCc1ccc(N=CC23c4ccccc4C(c4ccccc42)C2C(=O)N(c4ccc(OC)cc4)C(=O)C23)cc1 (stereo unspecified)	Yeast lifespan up 29
Cc1cc(CC(C)C)n(-c2nc3ccccc3c(=O)n2OCc2ccccc2)n1	RAM inhibit 9.8
O=C(c1ccc(Cl)nc1)N1CCc2ccccc2C1	none
Cc1ccc(NC(=O)COC(=O)CN2C(=O)COc3ccccc32)cc1	none
CCCCn1c(SCC(=O)c2ccc(O)c(O)c2)nc2ccsc2c1=O	TNAP inh noacc 96.5
COC(=O)CN1C(=O)N/C(=C/c2cc(OC)c(OC)cc2C)C1=O	none (no result: BB579 growth dn, Yeast lifespan up)
CC(=O)c1ccc(NC(=O)c2ccc(S(=O)(=O)N3CCCC3)cc2)cc1	none
O=C(O)CNC(=S)N(Cc1ccccc1)Cc1cccs1	none (no result: BB579 growth dn, Yeast lifespan up)
COc1ccc(N2CC(C(=O)Nc3nnc(SCc4ccccn4)s3)CC2=O)cc1 (stereo unspecified)	none
O=C(O/N=C/C1=C(Cl)c2ccccc2CC1)c1ccc(F)cc1	RAM inhibit 9.5
CCCCCCCCCCCCCCCC[n+]1cccc2ccccc21	BB579 growth dn 100
CCCCCCCCCCCCCCCC[n+]1ccc(/C=N/O)cc1	BB579 growth dn 99.6
Cc1cc(N/N=C/c2ccc(O)cc2O)nc(-c2ccccc2O)n1	RAM inhibit 10
Cc1cccc(C)c1NC(=S)N(Cc1ccccc1)Cc1cccs1	RAM inhibit 9.5 (no result: BB579 growth dn, Yeast lifespan up)
CCCCCCC1C(C#N)=C(N)OC2=C1C(=O)CC(C)(C)C2 (stereo unspecified)	Yeast lifespan up 40.1
CCOC(=O)C1=C(O)c2ccccc2C(=O)/C1=C\c1ccc(CC)cc1	none
Cn1c(=O)c2c(nc(NCC3CCCO3)n2Cc2cccc(Br)c2)n(C)c1=O (stereo unspecified)	none
CCCN1C(=O)/C(=C/c2c(NCCCOC(C)C)nc3c(C)cccn3c2=O)SC1=S	RAM inhibit 9.4
COc1ccc(Cc2nn3c(-c4ccccc4OC)nnc3s2)cc1	TNAP inh noacc 59
O=C(O)CCC(=O)Nc1sc2c(c1C(=O)Nc1cccc3ccccc13)CCCCC2	Yeast lifespan up 30.1
COC(=O)[C@@]1(Cc2ccc(OC)cc2)[C@@H]2C(=CC(=O)[C@H]2CC(=O)C(=O)N(C)C)CN1C(=O)c1ccccc1	none
O=C(NCCC1=CCCCC1)C(c1ccccc1)c1ccccc1	none
Cc1cccc(N(CC(=O)NCc2ccc3c(c2)OCO3)C(=O)CCC(=O)Nc2ccccn2)c1	none
COc1ccccc1-c1nnc2sc(COc3ccc(Cl)cc3)nn12	none
Cc1cc([N+](=O)[O-])nn1CCCC(=O)Nc1cc(Oc2ccc(F)cc2)cc([N+](=O)[O-])c1	RAM inhibit 8.9
CS(=O)(=O)N1CCN(C2C3CC4CC(C3)CC2C4)CC1 (stereo unspecified)	none (no result: BB579 growth dn, Yeast lifespan up)
Cc1[nH]nc(-c2ccc(O)c(C)c2O)c1Oc1ccccc1	TNAP inh noacc 72
Cc1ccc(NCc2nnc(SCC(=O)OC3CCCCC3)o2)c(C)c1	none
Cc1ccc(NCC(=O)NNC2=NCCC2)c(C)c1	none
CC(C)OC(=O)c1c(NC(=O)CCn2nnc3ccccc32)sc2c1CCCC2	RAM inhibit 9.5
O=C1c2ccccc2C(=O)N1Cc1cnc(N2CCN(c3ccccc3)CC2)s1	none (no result: BB579 growth dn, Yeast lifespan up)
CC(=O)Cn1ncc(Br)c(Br)c1=O	RAM inhibit 9.9 (no result: BB579 growth dn, Yeast lifespan up)
O=C(Nc1cccc(Cl)c1)c1cc(S(=O)(=O)NCCc2ccc(Cl)cc2)ccc1F	RAM inhibit 10
COc1cc(-c2nc3ccc4ccccc4c3c3c2CCC3)cc(OC)c1O	none
CCCCC(=O)Nc1ccc(C(=O)Nc2ccc(S(=O)(=O)N3CCCC3)cc2)cc1	RAM inhibit 8.6
CNC(=O)C1CC(=O)N(CCc2ccccc2)C(=Nc2ccc(OC)cc2)S1 (stereo unspecified)	none (no result: BB579 growth dn, Yeast lifespan up)

Source: PubChem
